In ChEMBL document CHEMBL4184136, “α-Glucosidase Inhibitory and Cytotoxic Taxane Diterpenoids from the Stem Bark of Taxus wallichiana” (J Nat Prod, 2017):
pIC50: −log10 of the molar value.

Columns and labels:
[1] = Inhibition of Saccharomyces cerevisiae alpha-glucosidase using p-nitrophenyl-alpha-D-glucopyranoside substrate incubated for 30 mins
Procedure, shortened: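 Sample solution received 3 mM p-nitrophenyl-α-D-glucopyranoside and 0.2 U/mL α-glucosidase (stock levels) in 0.01 M phosphate buffer pH 7.0, incubated at 37 °C for 30 min. Stopped with 0.1 M Na2CO3; p-nitrophenol release read at 401 nm. IC50 is the concentration giving 50% inhibition of enzyme activity; acarbose as positive control.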

[2] = tested on: HeLa; assay: Cytotoxicity against human HeLa cells assessed as reduction in cell viability incubated for 72 hrs by WST-8 dye based assay; type: functional
Procedure, shortened: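 HeLa cells kept in DMEM with 10% FBS, 0.1% NaHCO3 and 1% antibiotic-antimycotic. Cells seeded at 2 × 10^3/well and grown 24 h at 37 °C in humidified 5% CO2. Washed with PBS, then exposed to serially diluted samples in DMEM for 72 h. Washed twice, given DMEM with 10% WST-8 for 3 h, A450 read; viability from mean of three wells; IC50.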

[3] = tested on: Saccharomyces cerevisiae; assay: Potency index, ratio of IC50 for Acarbose to IC50 for test compound for inhibition of Saccharomyces cerevisiae alpha-glucosidase using p-nitrophenyl-alpha-D-glucopyranoside substrate incubated for 30 mins

Structure (SMILES) | pIC50 [1] | pIC50 [2] | Ratio IC50 [3]
C=C1[C@@H](O)CC[C@@]2(C)C[C@H](OC)C3=C(C)C[C@H](OC(=O)C(C)C(C)O)[C@@H]([C@@H](OC(C)=O)[C@H]12)C3(C)C (some centres undefined) | 3.95 |  | 
C=C1[C@@H](OC(C)=O)CC[C@@]2(C)C[C@H](OC)C3=C(C)C[C@H](OC(C)=O)[C@@H]([C@@H](OC(C)=O)[C@H]12)C3(C)C | 4.50 |  | 
CC(=O)O[C@@]12CO[C@@H]1C[C@H](O)[C@@]1(C)C(=O)[C@H](O)C3=C(C)C(=O)C[C@@](O)([C@@H](OC(=O)c4ccccc4)[C@H]21)C3(C)C | < 3.60 | < 5.00 | 
CCCCCC(=O)N[C@@H](c1ccccc1)[C@@H](O)C(=O)O[C@H]1C[C@@]2(O)[C@@H](OC(=O)c3ccccc3)[C@@H]3[C@]4(OC(C)=O)CO[C@@H]4C[C@H](O[C@@H]4OC[C@@H](O)[C@H](O)[C@H]4O)[C@@]3(C)C(=O)[C@H](OC(C)=O)C(=C1C)C2(C)C | 4.03 | 8.82 | 
COc1cc(C[C@H]2COC(=O)[C@@H]2Cc2ccc(O)c(OC)c2)ccc1O [MATAIRESINOL] | 4.33 |  | 
C=C1[C@@H](OC(=O)/C=C/c2ccccc2)C[C@H](OC(C)=O)[C@@]2(C)[C@@H](OC(C)=O)[C@H](OC(C)=O)C3=C(C)C(=O)C[C@@H]([C@@H](OC(C)=O)[C@H]12)C3(C)C | 3.95 |  | 
CC(=O)O[C@@]12CO[C@@H]1C[C@H](O[C@@H]1OC[C@@H](O)[C@H](O)[C@H]1O)[C@@]1(C)C(=O)C(=O)C3=C(C)CC[C@@]3(C(C)(C)OC(=O)c3ccccc3)[C@@H](O)[C@H]21 | 4.08 | 5.31 | 
C=C1[C@@H](O)C[C@H](OC(C)=O)[C@@]2(C)[C@@H](OC(C)=O)[C@H](OC(C)=O)C3=C(C)C(=O)C[C@@H]([C@@H](O)[C@H]12)C3(C)C | < 3.60 | < 5.00 | 
CC(C)CC[C@@H](O)[C@](C)(O)[C@H]1CC[C@@]2(O)C3=CC(=O)[C@@H]4C[C@@H](O)[C@@H](O)C[C@]4(C)[C@H]3CC[C@]12C [PONASTERONE A] | 3.94 | < 5.00 | 
C=C1[C@H]2C[C@]34CC=C(C)C3[C@@H](OC4(C)C)[C@H](OC(C)=O)[C@]2(C)[C@@H](OC(C)=O)C[C@@H]1O (some centres undefined) | 4.05 | < 5.00 | 
CC(=O)O[C@@]12CO[C@@H]1C[C@@H](O)[C@@]1(C)C(=O)[C@H](O)C3=C(C)[C@@H](OC(=O)[C@H](O)[C@@H](NC(=O)c4ccccc4)c4ccccc4)C[C@@](O)([C@@H](OC(=O)c4ccccc4)[C@H]21)C3(C)C | 4.31 | 10.07 | 
COc1cc([C@H]2c3cc(O)c(OC)cc3C[C@H]3C(=O)OC[C@H]23)ccc1O [ALPHA-CONIDENDRIN] | 3.71 | < 5.00 | 
COc1cc(C[C@@H]2COC(=O)[C@H]2Cc2ccc(O)c(OC)c2)ccc1O | 3.76 | < 5.00 | 
C/C=C(\C)C(=O)N[C@@H](c1ccccc1)[C@@H](O)C(=O)O[C@H]1C[C@@]2(O)[C@@H](OC(=O)c3ccccc3)[C@@H]3[C@]4(OC(C)=O)CO[C@@H]4C[C@H](O[C@@H]4OC[C@@H](O)[C@H](O)[C@H]4O)[C@@]3(C)C(=O)C(=O)C(=C1C)C2(C)C | 3.85 |  | 
CCCCCCCCC/C=C\CC/C=C/[C@@H](O)[C@H](CO[C@@H]1O[C@H](CO)[C@@H](O)[C@H](O)[C@H]1O)NC(=O)[C@H](O)CCCCCCCCCCCCC | < 3.60 | < 5.00 | 
C=C1[C@@H]2[C@H](OC(C)=O)[C@@H]3CC(=O)[C@@]4(C)OC[C@@]3(C)[C@@]4(O)[C@@H](OC(C)=O)[C@H](OC(C)=O)[C@]2(COC(=O)c2ccccc2)[C@@H](OC(C)=O)C[C@@H]1O | < 3.60 | < 5.00 | 
CC1(C)CC[C@]2(C(=O)O)CC[C@]3(C)C(=CC[C@@H]4[C@@]5(C)CC[C@H](O)C(C)(C)[C@@H]5CC[C@]43C)[C@@H]2C1 [OLEANOLIC_ACID] | 4.06 |  | 
C=C1[C@@H](OC(=O)/C=C/c2ccccc2)C[C@H](OC(C)=O)[C@]2(C)[C@@H]1C[C@@H]1C[C@H](OC(C)=O)C(C)=C([C@@H](OC(C)=O)[C@@H]2OC(C)=O)C1(C)C | 4.42 | 5.24 | 
C=C1[C@@H](OC(C)=O)CC[C@@]2(C)C[C@H](OC(C)=O)C3=C(C)C[C@H](OC(=O)C(C)C(C)O)[C@@H]([C@@H](OC(C)=O)[C@H]12)C3(C)C (some centres undefined) | 3.71 | < 5.00 | 
CO[C@H]1O[C@H]2[C@@H]3[C@@H]1[C@@H](O)C[C@H](O)[C@@]3(C)[C@@H](O)[C@H](OC(C)=O)C1=C(C)[C@@H](OC(C)=O)C[C@]2(O)C1(C)C | 4.01 | < 5.00 | 
CC(=O)O[C@H]1C(=O)[C@@]2(C)[C@H]([C@H](OC(=O)c3ccccc3)[C@]3(O)C[C@H](OC(=O)[C@H](O)[C@@H](NC(=O)c4ccccc4)c4ccccc4)C(C)=C1C3(C)C)[C@]1(OC(C)=O)CO[C@@H]1C[C@@H]2O [PACLITAXEL] | < 3.60 |  | 
CCCCCC(=O)N[C@@H](c1ccccc1)[C@@H](O)C(=O)O[C@H]1C[C@@]2(O)[C@@H](OC(=O)c3ccccc3)[C@@H]3[C@]4(OC(C)=O)CO[C@@H]4C[C@H](O[C@@H]4OC[C@@H](O)[C@H](O)[C@H]4O)[C@@]3(C)C(=O)[C@H](O)C(=C1C)C2(C)C | 4.06 | 7.30 | 
C=C1[C@@H](OC(C)=O)CC[C@@]2(C)C[C@H](OC)C3=C(C)C[C@H](OC(=O)C(C)C(C)O)[C@@H]([C@@H](OC(C)=O)[C@H]12)C3(C)C (some centres undefined) | 5.44 |  | 60
CC=C(C)C(=O)N[C@@H](c1ccccc1)[C@@H](O)C(=O)O[C@H]1C[C@@]2(O)[C@@H](OC(=O)c3ccccc3)[C@@H]3[C@]4(OC(C)=O)CO[C@@H]4C[C@H](O[C@@H]4OC[C@@H](O)[C@H](O)[C@H]4O)[C@@]3(C)C(=O)[C@H](OC(C)=O)C(=C1C)C2(C)C | < 3.60 | 6.85 | 
CC(=O)O[C@@]12CO[C@@H]1C[C@H](O)[C@@]1(C)C(=O)[C@H](O)C3=C(C)[C@@H](OC(=O)[C@H](O)[C@@H](NC(=O)c4ccccc4)c4ccccc4)C[C@@](O)([C@@H](OC(=O)c4ccccc4)[C@H]21)C3(C)C | < 3.60 | 9.12 | 
C=C1[C@@H](OC(=O)/C=C/c2ccccc2)C[C@H](OC(C)=O)[C@]2(C)[C@@H]1C[C@@H]1C[C@H](O)C(C)=C([C@@H](OC(C)=O)[C@@H]2OC(C)=O)C1(C)C [TAXEZOPIDINE H] | 4.82 | < 5.00 | 
C=C1[C@@H](O)C[C@H](OC(C)=O)[C@@]2(C)[C@@H](OC(C)=O)[C@H](OC(C)=O)C3=C(C)C(=O)C[C@@H]([C@@H](OC(C)=O)[C@H]12)C3(C)C | < 3.60 | < 5.00 | 
C[C@H]1O[C@H](O[C@H]2[C@H](O)[C@@H](O)[C@@H](O[C@H]3[C@H](O)[C@@H](O)C(O)O[C@@H]3CO)O[C@@H]2CO)[C@H](O)[C@@H](O)[C@@H]1N[C@H]1C=C(CO)[C@@H](O)[C@H](O)[C@H]1O (some centres undefined) [ACARBOSE] | 3.67 |  | 
CC(=O)O[C@H]1C(=O)[C@]2(C)[C@H](O)C[C@H]3OC[C@@]3(OC(C)=O)[C@H]2[C@H](OC(=O)c2ccccc2)[C@]2(O)C[C@H](OC(=O)[C@H](O)[C@@H](NC(=O)c3ccccc3)c3ccccc3)C(C)=C1C2(C)C | 4.37 |  | 
